Assay results as given in ChEMBL document CHEMBL1667862, “Chisopanins A-K, 11 new protolimonoids from Chisocheton paniculatus and their anti-inflammatory activities” (Bioorg Med Chem, 2011).
pIC50: −log10 of the molar value.

Experiments:
RAW264.7 [1] = assay: Antiinflammatory activity in mouse RAW264.7 cells assessed as inhibition of LPS-induced TNFalpha production treated 2 hrs before LPS challenge measured after 24 hrs by ELISA; assay type: functional, cell-based; details: in the assay text read “measured after 18 hrs” for “measured after 24 hrs”
Procedure, shortened: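 RAW 264.7 cells (RPMI 1640, 10% heat-inactivated FBS, 37 °C, 5% CO2) seeded in 24-well plates, grown 24 h, then exposed to compounds (100, 50, 25, 12.5, 6.25 µM) and LPS as for the nitrite assay. TNF-α in medium measured by mouse ELISA kit. Data as mean ± SD.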

RAW264.7 [2] = assay: Antiinflammatory activity in mouse RAW264.7 cells assessed as inhibition of LPS-induced nitric oxide production treated 2 hrs before LPS challenge measured after 18 hrs by griess reaction; assay type: functional, cell-based
Procedure, shortened: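 RAW 264.7 cells seeded at 1 × 10^5 per well in 24-well plates in RPMI 1640 with 10% heat-inactivated FBS, grown 24 h. Pretreated 2 h with compounds (40, 20, 10, 5, 2.5 µM; DMSO ≤0.1% final), then stimulated with LPS 2 µg/mL for 18 h. Nitrite measured. Mean ± SD.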

| SMILES | pIC50 (RAW264.7 [1]) | pIC50 (RAW264.7 [2]) |
| --- | --- | --- |
| CO[C@@H]1O[C@@H]([C@H](O)C(C)(C)O)C[C@H]1[C@H]1CC[C@]2(C)C3=CC[C@H]4C(C)(C)C(=O)CC[C@]4(C)[C@H]3CC[C@@]12C | 4.26 | 4.53 |
| CC(=O)O[C@@H]1CC[C@]2(C)[C@H]3CC[C@]4(C)C(=CC[C@@H]4[C@H]4CO[C@H](C(C)(C)O)[C@H](O)C4)[C@]3(C)[C@H](O)C[C@H]2C1(C)C | 4.13 | < 4.30 |
| CC(=O)O[C@@H]1CC[C@]2(C)[C@H]3CC[C@]4(C)C(=CC[C@@H]4[C@H]4COC(C)(C)[C@@H](O)[C@H](O)C4)[C@]3(C)[C@H](O)C[C@H]2C1(C)C [CHISIAMOL B] | < 4.00 | 4.78 |
| CC(=O)O[C@@H]1CC[C@]2(C)[C@H]3CC[C@]4(C)C(=CC[C@@H]4[C@H]4COC(C)(C)[C@@H](O)[C@H](O)C4)[C@]3(C)[C@H](OC(C)=O)C[C@H]2C1(C)C [CHISIAMOL C] | < 4.00 | 5.06 |
| CO[C@@H]1O[C@@H]([C@H](O)C(C)(C)O)C[C@H]1[C@H]1CC=C2[C@]3(C)[C@H](O)C[C@H]4C(C)(C)[C@H](OC(C)=O)CC[C@]4(C)[C@H]3CC[C@]21C [CHISIAMOL D] | < 4.00 | 5.19 |
| CO[C@H]1O[C@@H]([C@H](O)C(C)(C)O)C[C@H]1[C@H]1CC=C2[C@]3(C)[C@H](O)C[C@H]4C(C)(C)[C@H](OC(C)=O)CC[C@]4(C)[C@H]3CC[C@]21C [CHISIAMOL E] | < 4.00 | 5.05 |
| CC(=O)O[C@@H]1CC[C@]2(C)[C@H]3CC[C@]4(C)C(=CC[C@@H]4[C@H]4CO[C@](O)(C(C)(C)O)[C@H](O)C4)[C@]3(C)[C@H](OC(C)=O)C[C@H]2C1(C)C [CHISOPANIN A] | 4.57 | 5.27 |
| CC(=O)O[C@@H]1CC[C@]2(C)[C@H]3CC[C@]4(C)C(=CC[C@@H]4[C@H]4CO[C@](O)(C(C)(C)O)[C@H](O)C4)[C@]3(C)[C@H](O)C[C@H]2C1(C)C [CHISOPANIN B] | 4.51 | 5.10 |
| C=C(C)[C@@H](O)[C@H]1C[C@@H]([C@H]2CC=C3[C@]4(C)[C@H](O)C[C@H]5C(C)(C)[C@H](OC(C)=O)CC[C@]5(C)[C@H]4CC[C@]32C)[C@H](OC)O1 [CHISOPANIN C] | < 4.00 | 4.40 |
| C=C(C)[C@@H](O)[C@H]1C[C@@H]([C@H]2CC=C3[C@]4(C)[C@H](O)C[C@H]5C(C)(C)[C@H](OC(C)=O)CC[C@]5(C)[C@H]4CC[C@]32C)[C@H](OCC)O1 [CHISOPANIN D] | < 4.00 | < 4.30 |
| CO[C@@H]1O[C@@H]([C@H](O)C(C)(C)OC)C[C@H]1[C@H]1CC=C2[C@]3(C)[C@H](O)C[C@H]4C(C)(C)[C@H](OC(C)=O)CC[C@]4(C)[C@H]3CC[C@]21C [CHISOPANIN E] | < 4.00 | 5.21 |
| CO[C@H]1O[C@@H]([C@H](O)C(C)(C)OC)C[C@H]1[C@H]1CC=C2[C@]3(C)[C@H](O)C[C@H]4C(C)(C)[C@H](OC(C)=O)CC[C@]4(C)[C@H]3CC[C@]21C [CHISOPANIN F] | < 4.00 | 5.16 |
| CCO[C@@H]1O[C@@H]([C@H](O)C(C)(C)O)C[C@H]1[C@H]1CC=C2[C@]3(C)[C@H](O)C[C@H]4C(C)(C)[C@H](OC(C)=O)CC[C@]4(C)[C@H]3CC[C@]21C [CHISOPANIN G] | < 4.00 | 5.27 |
| CCO[C@H]1O[C@@H]([C@H](O)C(C)(C)O)C[C@H]1[C@H]1CC=C2[C@]3(C)[C@H](O)C[C@H]4C(C)(C)[C@H](OC(C)=O)CC[C@]4(C)[C@H]3CC[C@]21C [CHISOPANIN H] | < 4.00 | < 4.30 |
| CCOC(C)(C)[C@@H](O)[C@H]1C[C@@H]([C@H]2CC=C3[C@]4(C)[C@H](O)C[C@H]5C(C)(C)[C@H](OC(C)=O)CC[C@]5(C)[C@H]4CC[C@]32C)[C@H](OC)O1 [CHISOPANIN I] | < 4.00 | 5.28 |
| CCOC(C)(C)[C@@H](O)[C@H]1C[C@@H]([C@H]2CC=C3[C@]4(C)[C@H](O)C[C@H]5C(C)(C)[C@H](OC(C)=O)CC[C@]5(C)[C@H]4CC[C@]32C)[C@@H](OC)O1 [CHISOPANIN J] | < 4.00 | 4.91 |
| CC(=O)O[C@@H]1CC[C@]2(C)[C@H]3CC[C@]4(C)C(=CC[C@H]4C4=CC(C(O)C(C)(C)O)OC4=O)[C@]3(C)[C@H](O)C[C@H]2C1(C)C (stereo partly specified) [CHISOPANIN K] | 4.32 | 4.48 |
| C[C@@H]1C[C@H]2[C@@H]3CCC4=CC(=O)C=C[C@]4(C)[C@@]3(F)[C@@H](O)C[C@]2(C)[C@@]1(O)C(=O)CO [DEXAMETHASONE] | – | 6.07 |
| O=c1c(-c2ccc(O)cc2)coc2cc(O)cc(O)c12 [GENISTEIN] | 4.72 | – |
